The species named for assay [1] is Homo sapiens. In words: Inhibition of U 46619-induced Aggregation of Human Washed Platelets. In kind it is functional. In short, it runs like this: (§1)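 Human platelets (washed, or platelet-rich plasma) were aggregated with U 46619, a TxA2/PGH2 mimetic. The test agent was titrated against this challenge and reported as an IC50.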
The species named for assay [2] is Homo sapiens. In words: Inhibition of U 46619-induced Aggregation of Human Platelet-rich Plasma. In kind it is functional. The gist of the method:
as §1

Another assay deals with T1, Thromboxane-A synthase (Homo sapiens, UniProt P24557).
T1 sequence (P24557 whole entry): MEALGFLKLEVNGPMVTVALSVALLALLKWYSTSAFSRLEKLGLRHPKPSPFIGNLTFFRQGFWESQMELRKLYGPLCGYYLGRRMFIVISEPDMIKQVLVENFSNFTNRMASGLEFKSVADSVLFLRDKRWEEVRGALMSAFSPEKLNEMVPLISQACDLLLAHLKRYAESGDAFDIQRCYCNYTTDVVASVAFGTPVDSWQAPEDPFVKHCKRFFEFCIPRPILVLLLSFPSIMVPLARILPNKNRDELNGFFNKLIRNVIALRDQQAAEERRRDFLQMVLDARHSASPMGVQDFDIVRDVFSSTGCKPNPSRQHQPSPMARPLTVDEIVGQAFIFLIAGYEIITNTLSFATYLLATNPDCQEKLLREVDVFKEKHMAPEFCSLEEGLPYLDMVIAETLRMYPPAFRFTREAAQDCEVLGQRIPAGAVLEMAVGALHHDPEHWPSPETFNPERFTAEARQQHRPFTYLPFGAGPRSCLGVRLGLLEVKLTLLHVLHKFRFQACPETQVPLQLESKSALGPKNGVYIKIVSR
In words: In vitro inhibition of thromboxane synthetase in microsomal platelet preparation.

The subject of assay [3] is Cavia porcellus. In words: Ex vivo Inhibition of U 46619-induced aggregation of guinea pig platelets at the dose of 10 mg/Kg po per hour expressed as concentration ratio (EC50 of drug/EC50 of control). In kind it is functional. In short, it runs like this:
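Guinea pigs dosed orally at 10 mg/kg; blood sampled 1 h post-dose and platelet aggregation induced ex vivo with U 46619. Result given as concentration ratio, EC50 of U 46619 in drug-treated animals divided by EC50 in vehicle controls (vehicle n = 22). Groups of 4–6 animals; mean ± SEM.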

Assay [4] is filed under the species Homo sapiens. In words: Inhibition of U 46619-induced Aggregation of human Washed platelets. In kind it is functional. In short, it runs like this: as §1
The test system of assay [5] is Cavia porcellus. In words: Ex vivo Inhibition of U 46619-induced aggregation of guinea pig platelets at the dose of 3 mg/Kg po per hour expressed as concentration ratio (EC50 of drug/EC50 of control). In kind it is functional. The gist of the method: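 Oral dosing of guinea pigs at 3 mg/kg, blood drawn 1 h later, then ex vivo U 46619-induced platelet aggregation measured. Concentration ratio is EC50 of U 46619 for the treated group over EC50 for vehicle controls (n = 22). 4–6 animals per group; values are mean ± SEM.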

The IC50 is the concentration that inhibits the measured activity by half. In the case of `O=C(O)CC[C@H](CCCCNS(=O)(=O)c1ccc(Cl)cc1)CCCc1cccnc1`, the IC50 in the assay filed under Homo sapiens [1] is 11 nM; in the assay listed under Homo sapiens [2], 0.38 nM; against Thromboxane-A synthase, 5 nM. The Concentration ratio with Cavia porcellus [3] was 43.
Turning to `O=C(O)CC[C@@H](CCCCNS(=O)(=O)c1ccc(Cl)cc1)CCCc1cccnc1`, the concentration for half-maximal inhibition (IC50) is 26 nM in the assay listed under Homo sapiens [4], 0.55 nM in the assay filed under Homo sapiens [2] and 4.5 nM against Thromboxane-A synthase. Also, in the assay on Cavia porcellus [3], the Concentration ratio amounted to 54.
Take `O=C(O)CC[C@H](CCCCNS(=O)(=O)c1ccc(Cl)cc1)CCOc1cccnc1`: the IC50 in the assay filed under Homo sapiens [4] amounted to 10 nM; in the assay listed under Homo sapiens [2], 0.32 nM; at Thromboxane-A synthase, 3.5 nM. In addition, the Concentration ratio in the assay with Cavia porcellus [5] is listed as 90.
For `O=C(O)CC[C@@H](CCCCNS(=O)(=O)c1ccc(Cl)cc1)CCOc1cccnc1` the same measures were 9 nM, 0.53 nM, 13 nM and 66.
As for `O=C(O)CCC(CCCCNS(=O)(=O)c1ccc(Cl)cc1)CCOc1cccnc1` (stereo unspecified), the IC50 worked out at 0.28 nM in the assay filed under Homo sapiens [2] and 2.6 nM against Thromboxane-A synthase. Further, the Concentration ratio with Cavia porcellus [5] was greater than 100.
In turn, `O=C(O)CCC(CCCCNS(=O)(=O)c1ccc(Cl)cc1)CCCc1cccnc1` (stereo unspecified) gave a 50% inhibitory concentration (IC50) in the assay listed under Homo sapiens [2] of 0.39 nM. Further, in the assay with Cavia porcellus [3], the Concentration ratio is 27.

Values taken from ChEMBL document CHEMBL1127028, “Thromboxane receptor antagonism combined with thromboxane synthase inhibition. 5. Synthesis and evaluation of enantiomers of 8-[[(4-chlorophenyl)sulfonyl]amino]-4-(3-pyridinylalkyl)octanoic acid” (J Med Chem, 1993).
